Laboratory results published in article PMC10470302 (iScience, 2023).
Values belong to the molecule of their own block, whether it stands above or below them.

Assays:
[1] = tested on: CHERP recruitment to the genome, HEK293 cells; assay: ChIP-seq of CHERP; assay type: cell-based, human; settings: 2μM flavopiridol, HA-CHERP in HEK293 cells, HA antibody ChIP-seq
[2] = tested on: Ser2/Thr4 phosphorylation on RNA polymerase II, HEK293 cells; assay: Western blot of Pol II phosphorylation after flavopiridol; assay type: cell-based, human; settings: time course (Figure S10A)
CHERP (SCAF6) = CHERP (SCAF6) (UniProt Q8IWX8); assay: GST-CTD pull-down, label-free LC-MS/MS; settings: reference: GST-CTD, buffer with no kinase; sites S2
[3] = tested on: Pol II (RPB1, pSer2, pThr4), HEK293 cells; assay: Co-immunoprecipitation with Pol II; assay type: cell-based, human; settings: HEK293 extracts, western blot, at least three independent replicates
In short: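 Protein G beads were loaded overnight at 4°C with 3 µg antibody or control IgG. 250 µg protein was bound for 2 h, washed three times, eluted by boiling 5 min in 2× SDS buffer, then immunoblotted.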

[4] = tested on: pSer2 Pol II and CHERP in HEK293 cells; assay: Immunofluorescence colocalization of CHERP and pSer2 Pol II; assay type: cell-based, human; settings: transfected HEK293 cells, confocal, no flavopiridol, N = 7
In short: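 HEK293 cells were transfected (Fugene, 1:3 plasmid:reagent) with HA-CHERP or HA-CHERPΔCID, fixed 15 min in 1% formaldehyde at room temperature, and permeabilized with 0.2% Triton X-100. They were blocked 30 min in 2% BSA, then given primary antibody and Alexa Fluor 488/568 secondary, 1 h each at room temperature. Pearson coefficients were computed with threshold, from 7 cells across at least two biological replicates.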

Molecule: CN1CC[C@H](c2c(O)cc(O)c3c(=O)cc(-c4ccccc4Cl)oc23)[C@H](O)C1 [flavopiridol]
CHERP recruitment to the genome with flavopiridol [1]: great reduction of CHERP recruitment to the genome
Ser2/Thr4 phosphorylation on RNA polymerase II [2]: caused Ser2/Thr4 phosphorylation to be reduced

fold change (CHERP (SCAF6)): 2.9
Molecule: yeast CTD (GST-yCTD 26x) CTD, 26 heptad repeats GST-CTD treated with DYRK1A

B1: CHERP: calcium homeostasis endoplasmic reticulum protein; endogenous or HA-tagged full-length (protein)
chain: MEMPLPPDDQELRNVIDKLAQFVARNGPEFEKMTMEKQKDNPKFSFLFGGEFYSYYKCKLALEQQQLICKQQTPELEPAATMPPLPQPPLAPAAPIPPAQGAPSMDELIQQSQWNLQQQEQHLLALRQEQVTAAVAHAVEQQMQKLLEETQLDMNEFDNLLQPIIDTCTKDAISAGKNWMFSNAKSPPHCELMAGHLRNRITADGAHFELRLHLIYLINDVLHHCQRKQARELLAALQKVVVPIYCTSFLAVEEDKQQKIARLLQLWEKNGYFDDSIIQQLQSPALGLGQYQATLINEYSSVVQPVQLAFQQQIQTLKTQHEEFVTSLAQQQQQQQQQQQQLQMPQMEAEVKATPPPPAPPPAPAPAPAIPPTTQPDDSKPPIQMPGSSEYEAPGGVQDPAAAGPRGPGPHDQIPPNKPPWFDQPHPVAPWGQQQPPEQPPYPHHQGGPPHCPPWNNSHEGMWGEQRGDPGWNGQRDAPWNNQPDAAWNSQFEGPWNSQHEQPPWGGGQREPPFRMQRPPHFRGPFPPHQQHPQFNQPPHPHNFNRFPPRFMQDDFPPRHPFERPPYPHRFDYPQGDFPAEMGPPHHHPGHRMPHPGINEHPPWAGPQHPDFGPPPHGFNGQPPHMRRQGPPHINHDDPSLVPNVPYFDLPAGLMAPLVKLEDHEYKPLDPKDIRLPPPMPPSERLLAAVEAFYSPPSHDRPRNSEGWEQNGLYEFFRAKMRARRRKGQEKRNSGPSRSRSRSKSRGRSSSRSNSRSSKSSGSYSRSRSRSCSRSYSRSRSRSRSRSRSSRSRSRSQSRSRSKSYSPGRRRRSRSRSPTPPSSAGLGSNSAPPIPDSRLGEENKGHQMLVKMGWSGSGGLGAKEQGIQDPIKGGDVRDKWDQYKGVGVALDDPYENYRRNKSYSFIARMKARDECK
co-immunoprecipitation with Pol II or its phosphorylation forms [3]: interacted with total Pol II
colocalization correlation value (Pearson), CHERP vs pSer2 Pol II [4]: 0.77
